Drawing on ChEMBL document CHEMBL1155811, “Bioactive brominated metabolites from the Red Sea sponge Pseudoceratina arabica” (2008), this text covers Activity and zone of inhibition for eight compounds.

One assay concerns HCT-116. As to the kind of experiment: Cytotoxicity against human HCT116 cells at 10 ug/mL by MTT assay. The format is functional, cell-based. On the technique in general: Formazan colour is commonly taken as a measure of viable cells.
The test system of a further assay is Klebsiella pneumoniae. As to the kind of experiment: Antibacterial activity against Klebsiella pneumoniae ATCC 10032 assessed as inhibition zone at 1 mg after 24 hrs by agar diffusion method. The assay is classed as functional. The conditions noted are these: ATCC 10032, 24 h, read-out: IZ. In short, it runs like this:
(§1)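 Agar diffusion (cup method). Each compound, 1 mg dissolved in 1 mL DMF; 100 µL of this solution was placed in cups cut in seeded agar. Plates were incubated at 37 °C for 24 h and the inhibition zone was measured.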
A general note: A growth-free zone around the sample is the usual read-out of agar diffusion tests.

The next assay concerns Candida albicans. As to the kind of experiment: Antifungal activity against Candida albicans ATCC 2091 assessed as inhibition zone at 1 mg after 24 hrs by agar diffusion method. The conditions noted are these: ATCC 2091, 24 h, read-out: IZ. The format is functional. In short, it runs like this:
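Agar diffusion (cup) assay; Candida albicans ATCC 2091. Compound 1 mg dissolved in 1 mL DMF, 100 µL placed per cup; incubated 37 °C for 24 h; inhibition zone measured in mm.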

Assay [1] has as its system Heart. As to the kind of experiment: Parasympatholytic activity in isolated perfused rabbit heart assessed as decrease in 10gamma-acetylcholine induced effect. The conditions noted are these: Oryctolagus cuniculus. The format is functional, tissue-based. In short, it runs like this:
(§2)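 Rabbit heart perfused by modified Langendorff method. Normal contractions recorded and receptors (nicotinic, muscarinic, histaminergic, adrenergic) checked. Compound added at 1/100 dilution of 1.0 mg/mL aqueous stock. Then 0.1 mL nicotine (1/1000 dilution of 1 mL/100 mL H2O) or 10 gamma acetylcholine (0.1 mL of 1/10 000 dilution of 1 g/100 mL H2O) given; change in contraction recorded.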

Assay [2] has as its system Jejunum. In words: Parasympatholytic activity in isolated rabbit jejunum assessed as decrease in nicotine-induced intestinal contraction. The conditions noted are these: Oryctolagus cuniculus. The format is functional, tissue-based. In short, it runs like this:
(§3)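 Isolated rabbit jejunum. Compounds in distilled H2O (1.0 mg/mL stock), used at 1/1000 and 1/100 dilutions. Normal contractions recorded first. Then 0.1 mL nicotine (1/1000 dilution) or 10 gamma acetylcholine (0.1 mL of 1/10 000 dilution) added after the compound. Change in intestinal contraction recorded.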

Assay [3] concerns Heart. As to the kind of experiment: Parasympatholytic activity in isolated perfused rabbit heart assessed as decrease in nicotine-induced effect. The conditions noted are these: Oryctolagus cuniculus. The assay is classed as functional, tissue-based. In short, it runs like this: as §2
The subject of assay [4] is Jejunum. In words: Parasympatholytic activity in isolated rabbit jejunum assessed as decrease in 10gamma-acetylcholine induced intestinal contraction. The conditions noted are these: Oryctolagus cuniculus. The assay is classed as functional, tissue-based. In short, it runs like this: as §3
The test system of the next assay is Staphylococcus aureus. In words: Antibacterial activity against Staphylococcus aureus ATCC 6538P assessed as inhibition zone at 1 mg after 24 hrs by agar diffusion method. The assay is classed as functional. The conditions noted are these: read-out: IZ. In short, it runs like this:
as §1

For the next assay, the system named is Pseudomonas aeruginosa. In words: Antibacterial activity against Pseudomonas aeruginosa ATCC 9027 assessed as inhibition zone at 1 mg after 24 hrs by agar diffusion method. The format is functional. The conditions noted are these: ATCC 9027, 24 h, read-out: IZ. In short, it runs like this:
as §1

Active and inactive are the calls of the source. The calls are words filed in the database; no cut-off is given here.

Regarding `NCCCOc1c(Br)cc(C(O)CN)cc1Br` (stereo not drawn), the Activity result in the assay with HCT-116 was “Not toxic”.

In the case of `N#CC(=O)NCCCOc1c(Br)cc(CCN)cc1Br`, in the assay on HCT-116, the Activity result is “Not toxic”.

On to `COc1c(Br)cc(O)c(O)c1C=O`, for which the Activity entry in the assay with HCT-116 is “Not toxic”. Further, the zone of inhibition at 1000 µg/disc in the assay on Klebsiella pneumoniae worked out at 3 mm.

For the compound `NCCc1cc(Br)c(OCCCNC(=O)C(N)=O)c(Br)c1` [MOLOKA'IAKITAMIDE], the Activity entry with HCT-116 is “Not toxic”. For the same compound, the zone of inhibition at 1000 µg/disc in the assay on Candida albicans was 3 mm. The outcome in the assay with Heart [1], with Jejunum [2], with Heart [3] and with Jejunum [4] was Active.

Take `NCCCOc1c(Br)cc(CCN)cc1Br`: in the assay with HCT-116, the Activity result was “Not toxic”. Also, the result in the assay on Heart [1], in the assay on Jejunum [2], in the assay on Heart [3] and in the assay with Jejunum [4] was Active.

Turning to `C[N+]1=C2C=C(N)C(=O)c3[nH]cc(c32)CC1`, in the assay with HCT-116, the Activity entry is “Not toxic”.

Regarding `COC1=C(Br)C[C@]2(OC=C1Br)ON=C(C(=O)NCCCOc1c(Br)cc(CCN)cc1Br)[C@@H]2O` [PSAMMAPLYSIN A], in the assay with HCT-116, the Activity entry is “Not toxic”. Further, the zone of inhibition at 1000 µg/disc in the assay with Klebsiella pneumoniae amounted to 3 mm.

With `CCOC(=O)c1c(O)c(O)cc(Br)c1OC` [CERATINOPHENOL A], the Activity result with HCT-116 is “Not toxic”. The zone of inhibition at 1000 µg/disc in the assay on Klebsiella pneumoniae is 3 mm; with Candida albicans, 2 mm; in the assay on Staphylococcus aureus, 7 mm; in the assay on Pseudomonas aeruginosa it was 4 mm.
